Results taken from ChEMBL document CHEMBL4819066, “Repurposing primaquine as a polyamine conjugate to become an antibiotic adjuvant” (Bioorg Med Chem, 2021).

Tests used:
[1] = tested on: Klebsiella pneumoniae; assay: Antibacterial activity against Klebsiella pneumoniae ATCC 700603 assessed as reduction in microbial growth after 18 hrs by resazurin dye based assay; type: functional
Method in brief: (§1)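 Bacteria grown overnight at 37 °C in LB, NB or MHB, diluted 40-fold into MHB and grown 1.5-2 h to mid-log phase. Inoculum 5 × 10^5 CFU/mL (final), 2-fold serial dilutions, final range 0.008-32 µg/mL, in duplicate. […] Colistin as positive control, Z'-factor >0.4 for plate QC.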

[2] = tested on: Cryptococcus neoformans; assay: Antifungal activity against Cryptococcus neoformans ATCC 208821 assessed as reduction in microbial growth after 36 hrs by resazurin dye based assay; type: functional
Method in brief: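 Yeast grown 3 days on YPD agar at 30 °C and diluted in YNB broth to 2.5 × 10^3 CFU/mL. Compounds at 0.008-32 µg/mL final, 2-fold dilutions, in duplicate. After 36 h at 35 °C without shaking, resazurin added at 0.006% final for a further 3 h; MIC read as absorbance at OD570-600. Fluconazole as positive control.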

[3] = tested on: Escherichia coli; assay: Antibacterial activity against Escherichia coli ATCC 25922 assessed as reduction in microbial growth after 18 hrs by resazurin dye based assay; type: functional; method in brief: as §1
[4] = tested on: Pseudomonas aeruginosa; assay: Potentiation of doxycycline-induced antibacterial activity against Pseudomonas aeruginosa ATCC 27853 assessed as complete reduction in visible microbial growth after 18 hrs in presence of 4.5 uM doxycycline by two fold serial dilution method; type: functional
Method in brief: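 Adjuvant test by broth dilution: inoculum 5 × 10^5 CFU in 200 µL MHB. Two-fold serial dilutions of each derivative were given with doxycycline fixed at 2 µg/mL. After 18 h at 37 °C, the value recorded was the lowest adjuvant concentration giving complete absence of visible growth. Three independent repeats.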

[5] = tested on: Candida albicans; assay: Antifungal activity against Candida albicans ATCC 90028 assessed as reduction in microbial growth after 36 hrs by absorbance at OD530; conditions: ATCC 90028, 36 h
[6] = tested on: Staphylococcus aureus; assay: Antibacterial activity against methicillin-resistant Staphylococcus aureus ATCC 43300 assessed as reduction in microbial growth after 18 hrs by resazurin dye based assay; type: functional
Method in brief: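 Overnight culture at 37 °C, diluted 40-fold in MHB and grown 1.5-2 h to mid-log. Inoculum 5 × 10^5 CFU/mL. Two-fold serial dilutions, final 0.008-32 µg/mL, in duplicate. […] Vancomycin served as the Gram-positive standard.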

[7] = tested on: Acinetobacter baumannii; assay: Antibacterial activity against Acinetobacter baumannii ATCC 19606 assessed as reduction in microbial growth after 18 hrs by resazurin dye based assay; type: functional; conditions: ATCC 19606 = CIP 70.34 = JCM 6841; method in brief: as §1
[8] = tested on: Pseudomonas aeruginosa; assay: Antibacterial activity against Pseudomonas aeruginosa ATCC 27853 assessed as reduction in microbial growth after 18 hrs by resazurin dye based assay; type: functional; method in brief: as §1
[9] = Hemolytic activity in rat RBC incubated for 1 hr by Neubauer haemocytometric analysis; type: ADME, cell-based, Erythrocyte; conditions: red blood cells (erythrocytes)
[10] = tested on: HEK293; assay: Cytotoxicity against human HEK293 cells assessed as reduction in cell viability measured after 20 hrs by resazurin based Neubauer haemocytometric analysis; conditions: hek293, 20 h
Method in brief: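 HEK293 cells plated at 5,000 cells/well in DMEM with 10% FBS onto pre-dispensed compound and incubated 20 h at 37 °C, 5% CO2. Resazurin then added at 100 µM final for 3 h; fluorescence read at ex 560/em 590. Signal normalized to 74 µg/mL tamoxifen (0%) and untreated growth (100%). CC50 obtained from dose-response fit.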

[11] = tested on: L6; assay: Cytotoxicity against rat L6 cells assessed as reduction in cell viability at 0.123 to 90 ug/ml measured after 72 hrs by Alamar blue based inverted microscopy analysis; conditions: l6, 72 h, dose 0.123-90 µg/ml
Method in brief: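 Rat skeletal myoblast L6 cells, 4 × 10^4 per well, in RPMI 1640 with L-glutamine and 10% FBS. Seven 3-fold dilutions were tested, 90 to 0.123 µg/mL, for 72 h. Alamar Blue added for 2 h, and fluorescence read at ex 536/em 588 nm. Podophyllotoxin served as reference drug.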

| Compound | MIC [1] [µM] | MIC [2] [µM] | MIC [3] [µM] | MIC [4] [µM] | MIC [5] [µM] | MIC [6] [µM] | MIC [7] [µM] | MIC [8] [µM] | HC50 at 1 h [9] [µM] | Activity [10] | Activity [11] |
| --- | --- | --- | --- | --- | --- | --- | --- | --- | --- | --- | --- |
| O=C(CCC(=O)NCc1cccnc1)NCCCNCCCCNCCCNC(=O)CCC(=O)NCc1cccnc1 | > 39.5 | > 39.5 | > 39.5 | 617 | > 39.5 | > 39.5 | > 39.5 | > 39.5 |  |  |  |
| O=C(CCC(=O)Nc1cccc2cccnc12)NCCCNCCCCCCCCNCCCNC(=O)CCC(=O)Nc1cccc2cccnc12 | > 34.1 | > 34.1 | > 34.1 | 200 | > 34.1 | > 34.1 | > 34.1 | > 34.1 |  |  |  |
| C[C@H]1c2cccc(O)c2C(=O)C2=C(O)[C@]3(O)C(=O)C(C(N)=O)=C(O)[C@@H](N(C)C)[C@@H]3[C@@H](O)[C@@H]21 [DOXYCYCLINE] |  |  |  |  |  |  |  | > 45 |  |  |  |
| O=C(CCC(=O)Nc1ccc2ccccc2n1)NCCCNCCCCCCCCCCNCCCNC(=O)CCC(=O)Nc1ccc2ccccc2n1 | > 33.1 | > 33.1 | > 33.1 | 517 | > 33.1 | > 33.1 | > 33.1 | > 33.1 |  |  |  |
| O=C(CCC(=O)NCc1ccccn1)NCCCNCCCCNCCCNC(=O)CCC(=O)NCc1ccccn1 | > 39.5 | > 39.5 | > 39.5 | 617 | > 39.5 | > 39.5 | > 39.5 | > 39.5 |  |  |  |
| O=C(CCC(=O)Nc1cccc2ncccc12)NCCCNCCCCNCCCNC(=O)CCC(=O)Nc1cccc2ncccc12 | > 36.2 | > 36.2 | > 36.2 | 300 | > 36.2 | > 36.2 | > 36.2 | > 36.2 |  |  |  |
| O=C(CCC(=O)Nc1ccc2ncccc2c1)NCCCNCCCCNCCCNC(=O)CCC(=O)Nc1ccc2ncccc2c1 | > 36.2 | > 36.2 | > 36.2 | 566 | > 36.2 | > 36.2 | > 36.2 | > 36.2 |  |  |  |
| O=C(CCC(=O)Nc1cccc2cccnc12)NCCCNCCCCNCCCNC(=O)CCC(=O)Nc1cccc2cccnc12 | > 36.2 | > 36.2 | > 36.2 | 566 | > 36.2 | > 36.2 | > 36.2 | > 36.2 |  |  |  |
| CN[C@H](CC(C)C)C(=O)N[C@H]1C(=O)N[C@@H](CC(N)=O)C(=O)N[C@H]2C(=O)N[C@H]3C(=O)N[C@H](C(=O)N[C@H](C(=O)O)c4cc(O)cc(O)c4-c4cc3ccc4O)[C@H](O)c3ccc(c(Cl)c3)Oc3cc2cc(c3O[C@@H]2O[C@H](CO)[C@@H](O)[C@H](O)[C@H]2O[C@H]2C[C@](C)(N)[C@H](O)[C@H](C)O2)Oc2ccc(cc2Cl)[C@H]1O [VANCOMYCIN] |  |  |  |  |  | 0.7 |  |  |  |  |  |
| COc1cc(NC(=O)CCC(=O)NCCCNCCCCCCCCNCCCNC(=O)CCC(=O)Nc2cc(OC)cc3cccnc23)c2ncccc2c1 | > 32 | > 32 | > 32 | 300 | > 32 | > 32 | > 32 | > 32 |  |  |  |
| O=C(CCC(=O)Nc1cccc2cccnc12)NCCCNCCCCCCNCCCNC(=O)CCC(=O)Nc1cccc2cccnc12 | > 35.1 | > 35.1 | > 35.1 | 100 | > 35.1 | 17.6 | > 35.1 | > 35.1 |  |  |  |
| COLISTIN | 0.2 |  | 0.1 |  |  |  | 0.2 | 0.2 |  |  |  |
| O=C(CCC(=O)Nc1cccc2cccnc12)NCCCNCCCCCCCNCCCNC(=O)CCC(=O)Nc1cccc2cccnc12 | > 34.6 | > 34.6 | > 34.6 | 200 | > 34.6 | > 34.6 | > 34.6 | > 34.6 |  |  |  |
| O=C(CCC(=O)NCc1cccnc1)NCCCNCCCCCCCCCCNCCCNC(=O)CCC(=O)NCc1cccnc1 | > 35.8 | > 35.8 | > 35.8 | 559 | > 35.8 | > 35.8 | > 35.8 | > 35.8 |  |  |  |
| O=C(CCC(=O)Nc1ccc2ncccc2c1)NCCCNCCCCCCCCCCNCCCNC(=O)CCC(=O)Nc1ccc2ncccc2c1 | > 33.1 | > 33.1 | > 33.1 | 517 | > 33.1 | > 33.1 | > 33.1 | > 33.1 |  |  |  |
| COc1cc(NC(=O)CCC(=O)NCCCNCCCCCCNCCCNC(=O)CCC(=O)Nc2cc(OC)cc3cccnc23)c2ncccc2c1 | > 33 | > 33 | > 33 | 300 | > 33 | > 33 | > 33 | > 33 |  |  |  |
| O=C(CCC(=O)Nc1cccc2ncccc12)NCCCNCCCCCCCCCCNCCCNC(=O)CCC(=O)Nc1cccc2ncccc12 | > 33.1 | > 33.1 | > 33.1 | 517 | > 33.1 | > 33.1 | > 33.1 | > 33.1 |  |  |  |
| OC(Cn1cncn1)(Cn1cncn1)c1ccc(F)cc1F [FLUCONAZOLE] |  | 26 |  |  | 0.4 |  |  |  |  |  |  |
| O=C(CCC(=O)NCc1ccccn1)NCCCNCCCCCCCCCCNCCCNC(=O)CCC(=O)NCc1ccccn1 | > 35.8 | > 35.8 | > 35.8 | 559 | > 35.8 | > 35.8 | > 35.8 | > 35.8 |  |  |  |
| COc1cc(NC(=O)CCC(=O)NCCCNCCCCCCCNCCCNC(=O)CCC(=O)Nc2cc(OC)cc3cccnc23)c2ncccc2c1 | > 32.5 | > 32.5 | > 32.5 | 300 | > 32.5 | > 32.5 | > 32.5 | > 32.5 |  |  |  |
| O=C(CCC(=O)Nc1cccc2cccnc12)NCCCNCCCCCCCCCCNCCCNC(=O)CCC(=O)Nc1cccc2cccnc12.O=C(O)C(F)(F)F.O=C(O)C(F)(F)F | > 33.1 | > 33.1 | > 33.1 | 100 | > 33.1 | 33.1 | > 33.1 | > 33.1 | 30.5 | Non-Toxic | Non-Toxic |
| O=C(CCC(=O)Nc1ccc2ccccc2n1)NCCCNCCCCNCCCNC(=O)CCC(=O)Nc1ccc2ccccc2n1 | > 36.2 | > 36.2 | > 36.2 | 566 | > 36.2 | > 36.2 | > 36.2 | > 36.2 |  |  |  |
| COc1cc(NC(=O)CCC(=O)NCCCNCCCCCCCCCCNCCCNC(=O)CCC(=O)Nc2cc(OC)cc3cccnc23)c2ncccc2c1 | > 31.2 | > 31.2 | > 31.2 | 300 | > 31.2 | 3.9 | > 31.2 | > 31.2 |  |  |  |
| COc1cc(NC(=O)CCC(=O)NCCCNCCCCNCCCNC(=O)CCC(=O)Nc2cc(OC)cc3cccnc23)c2ncccc2c1 | > 33.9 | > 33.9 | > 33.9 | 200 | > 33.9 | > 33.9 | > 33.9 | > 33.9 |  |  |  |
